Data as given in ChEMBL document CHEMBL1142238, “Highly efficient ligands for dihydrofolate reductase from Cryptosporidium hominis and Toxoplasma gondii inspired by structural analysis” (J Med Chem, 2007).

What was measured:
[1] = target: T1, Bifunctional dihydrofolate reductase-thymidylate synthase (Toxoplasma gondii) (UniProt Q07422); test: Ligand efficiency at Toxoplasma gondii DHFR-TS relative to TMP
T1 sequence (whole entry): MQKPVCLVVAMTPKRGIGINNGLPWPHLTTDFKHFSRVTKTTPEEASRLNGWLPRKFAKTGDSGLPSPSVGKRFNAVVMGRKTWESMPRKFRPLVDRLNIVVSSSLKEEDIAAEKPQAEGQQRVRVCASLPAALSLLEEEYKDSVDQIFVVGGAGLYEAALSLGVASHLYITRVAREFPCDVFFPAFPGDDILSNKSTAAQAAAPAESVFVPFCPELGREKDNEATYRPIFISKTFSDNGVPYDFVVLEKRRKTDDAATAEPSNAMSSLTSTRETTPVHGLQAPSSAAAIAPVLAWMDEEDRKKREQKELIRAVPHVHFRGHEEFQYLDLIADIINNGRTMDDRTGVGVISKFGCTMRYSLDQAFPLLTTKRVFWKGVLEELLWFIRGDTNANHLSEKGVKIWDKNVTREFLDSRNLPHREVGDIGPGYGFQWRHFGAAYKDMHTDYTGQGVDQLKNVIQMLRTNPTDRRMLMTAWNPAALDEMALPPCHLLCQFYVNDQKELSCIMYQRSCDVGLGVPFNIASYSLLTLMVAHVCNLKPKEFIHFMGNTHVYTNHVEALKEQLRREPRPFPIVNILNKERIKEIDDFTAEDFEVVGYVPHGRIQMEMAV

[2] = target: T2, Bifunctional dihydrofolate reductase-thymidylate synthase (Toxoplasma gondii, UniProt Q07422); test: Inhibition of Toxoplasma gondii DHFR-TS
T2 sequence (Q07422 whole entry): T1 sequence (whole entry)

[3] = system: Cryptosporidium hominis; test: Ligand efficiency at Cryptosporidium hominis DHFR-TS relative to TMP
[4] = system: Cryptosporidium hominis; test: Ligand efficiency at Cryptosporidium hominis DHFR-TS
In short: (§1)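 Computed from the enzyme IC50 substituted for Kd: ΔG = (1.99 cal K^-1 mol^-1)(300 K)(ln IC50)(0.001 kcal/cal), divided by the number of non-hydrogen atoms.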

[5] = Inhibition of Cryptosporidium hominis DHFR-TS expressed in Escherichia coli
[6] = target: T1, Bifunctional dihydrofolate reductase-thymidylate synthase (Toxoplasma gondii); test: Ligand efficiency at Toxoplasma gondii DHFR-TS; in short: as §1

Compound | Activity [3] | Activity [4] | IC50 [5] [µM] | Activity [1] | IC50 [2] [µM] | Activity [6]
COc1cc(/C=C/c2cnc(N)nc2N)cc(OC)c1OC | – | – | > 1000 | – | – | –
COc1cc([C@H](C)C#Cc2c(C)nc(N)nc2N)cc(OC)c1OC | – | – | 1.91 | – | 0.013 | –
COc1cc(C(C)C#Cc2c(C)nc(N)nc2N)cc(OC)c1OC (stereo unspecified) | – | – | 0.169 | – | 0.12 | –
COc1cc(Cc2cnc(N)nc2N)cc(OC)c1OC | – | 0.32 | – | – | – | 0.33
COc1cc(CCc2cnc(N)nc2N)cc(OC)c1OC | – | – | > 1000 | – | 90.2 | –
COc1cc(C(C)C#Cc2cnc(N)nc2N)cc(OC)c1OC (stereo unspecified) | – | – | – | – | 3.1 | –

Continued, in another order:

Activity [3] | Activity [4] | IC50 [5] [µM] | Compound | Activity [1] | IC50 [2] [µM] | Activity [6]
0.29 | 0.29 | 10.2 | COc1cc(CC#Cc2c(C)nc(N)nc2N)cc(OC)c1OC | 0.35 | 0.88 | 0.35
– | – | 194 | COc1cc(C(O)C#Cc2cnc(N)nc2N)cc(OC)c1OC (stereo unspecified) | – | – | –
– | – | 5 | COc1cc(C(C#Cc2c(C)nc(N)nc2N)OC)cc(OC)c1OC (stereo unspecified) | – | 0.55 | –
– | – | 141 | COc1cc(C(O)C#Cc2c(C)nc(N)nc2N)cc(OC)c1OC (stereo unspecified) | – | 9.1 | –
0.41 | 0.41 | 0.038 | COc1cc([C@@H](C)C#Cc2c(C)nc(N)nc2N)cc(OC)c1OC | 0.49 | 0.0014 | 0.49
0.24 | – | 86.1 | COc1cc(CC#Cc2cnc(N)nc2N)cc(OC)c1OC | 0.28 | 21.7 | –
– | 0.32 | 0.023 | CN(Cc1cnc2nc(N)nc(N)c2n1)c1ccc(C(=O)N[C@@H](CCC(=O)O)C(=O)O)cc1 [METHOTREXATE] | – | – | 0.33
– | – | 133 | COc1cc(C(C#Cc2cnc(N)nc2N)OC)cc(OC)c1OC (stereo unspecified) | – | 9.8 | –
